Measurements published in ChEMBL document CHEMBL3259711, “Synthesis, anti-HIV and cytostatic evaluation of 3'-deoxy-3'-fluorothymidine (FLT) pro-nucleotides” (Bioorg Med Chem Lett, 2014).

What was measured:
[1] = tested on: Human immunodeficiency virus 1; assay: Antiretroviral activity against HIV-1 3B infected in human CEM/0 cells expressing thymidine kinase assessed as inhibition of virus-induced giant cell formation after 4 to 5 days by microscopic analysis; assay type: functional, organism-based; conditions: Human immunodeficiency virus 1, 3B, CCRF-CEM
How it was run: (§1)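 CEM cells (~3 × 10⁵/mL; wild-type or thymidine kinase-deficient) infected with 100 CCID₅₀/mL HIV-1(IIIB) or HIV-2(ROD) with serial compound dilutions; 4–5 days at 37 °C, humidified CO₂. Syncytium (giant cell) formation scored microscopically; EC₅₀ = concentration inhibiting giant cell formation by 50%. Means of at least 2–3 independent experiments.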

[2] = tested on: Human immunodeficiency virus 2; assay: Antiretroviral activity against HIV-2 ROD infected in human CEM/0 cells expressing thymidine kinase assessed as inhibition of virus-induced giant cell formation after 4 to 5 days by microscopic analysis; assay type: functional, organism-based; conditions: Human immunodeficiency virus 2, ISOLATE ROD, CCRF-CEM; how it was run: as §1
[3] = tested on: Human immunodeficiency virus 2; assay: Antiretroviral activity against HIV-2 ROD infected in thymidine kinase-deficient human CEM cells assessed as inhibition of virus-induced giant cell formation after 4 to 5 days by microscopic analysis; assay type: functional, organism-based; conditions: Human immunodeficiency virus 2, ISOLATE ROD, CCRF-CEM; how it was run: as §1
CCRF-CEM [4] = assay: Cytostatic activity against human CEM/0 cells expressing thymidine kinase assessed as inhibition of cell proliferation after 48 hrs by Coulter counter analysis; assay type: functional, cell-based
How it was run: (§2)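 Tumour cells ((5–7.5) × 10⁴ per well) grown with test compound for 48 h at 37 °C, humidified CO₂; cells counted by Coulter counter. IC₅₀ = concentration inhibiting proliferation by 50%. Means of at least 2–3 independent experiments.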

CCRF-CEM [5] = assay: Cytostatic activity against thymidine kinase-deficient human CEM cells assessed as inhibition of cell proliferation after 48 hrs by Coulter counter analysis; assay type: functional, cell-based; how it was run: as §2
L1210 = assay: Cytostatic activity against mouse L1210 cells assessed as inhibition of cell proliferation after 48 hrs by Coulter counter analysis; assay type: functional, cell-based; conditions: L1210, 48 h; how it was run: as §2
[6] = Cytostatic activity against human CEM/0 cells expressing thymidine kinase assessed as inhibition of cell proliferation at EC50 after 48 hrs by Coulter counter analysis; assay type: cell-based; conditions: ccrf-cem
CCRF-CEM [7] = assay: Cytostatic activity against thymidine kinase-deficient human CEM cells assessed as inhibition of cell proliferation at EC50 after 48 hrs by Coulter counter analysis; assay type: cell-based
[8] = tested on: Human immunodeficiency virus 2; assay: Ratio of EC50 for HIV-2 ROD infected in thymidine kinase-deficient human CEM cells to EC50 for HIV-2 ROD infected in human CEM/0 cells expressing thymidine kinase; assay type: functional, ISOLATE ROD, CCRF-CEM

In the case of `COC(=O)[C@H](C)NP(=O)(OC[C@H]1O[C@@H](n2cc(C)c(=O)[nH]c2=O)C[C@@H]1F)Oc1ccccc1` (some centres undefined), the EC50 [1] is reported as 550 nM, the EC50 [2] is reported as 1300 nM and the EC50 [3] is reported as 4.7 µM. It also gave an IC50 (CCRF-CEM [4]) of over 250 µM, an IC50 (CCRF-CEM [5]) of over 250 µM and an IC50 (L1210) of 8.2 µM.
With `CCOC(=O)[C@H](C)NP(=O)(OC[C@H]1O[C@@H](n2cc(C)c(=O)[nH]c2=O)C[C@@H]1F)Oc1ccccc1` (some centres undefined) the EC50 [1] was 100 nM, the EC50 [2] was 240 nM and the EC50 [3] was 1.3 µM. The IC50 (CCRF-CEM [4]) was over 250 µM, the IC50 (CCRF-CEM [5]) was over 250 µM and the IC50 (L1210) was 4.4 µM.
`Cc1cn([C@H]2C[C@H](F)[C@@H](COP(=O)(N[C@@H](C)C(=O)OC(C)C)Oc3ccccc3)O2)c(=O)[nH]c1=O` (some centres undefined) showed an EC50 [1] of 750 nM, an EC50 [2] of 1100 nM and an EC50 [3] of 28 µM. The IC50 (CCRF-CEM [4]) was 145 µM, the IC50 (CCRF-CEM [5]) was over 250 µM and the IC50 (L1210) was 23 µM.
For `Cc1cn([C@H]2C[C@H](F)[C@@H](COP(=O)(N[C@@H](C)C(=O)OC(C)(C)C)Oc3ccccc3)O2)c(=O)[nH]c1=O` (some centres undefined), the EC50 [1] was 290 nM, the EC50 [2] was 900 nM and the EC50 [3] was over 50 µM. For the same compound, the IC50 (CCRF-CEM [4]) was 124 µM, the IC50 (CCRF-CEM [5]) was over 250 µM and the IC50 (L1210) was 6.3 µM.
Work on `Cc1cn([C@H]2C[C@H](F)[C@@H](COP(=O)(N[C@@H](C)C(=O)OCc3ccccc3)Oc3ccccc3)O2)c(=O)[nH]c1=O` (some centres undefined) yielded an EC50 [1] of 130 nM, an EC50 [2] of 180 nM and an EC50 [3] of 2 µM. For the same compound, the IC50 (CCRF-CEM [4]) was 117 µM, the IC50 (CCRF-CEM [5]) was 172 µM and the IC50 (L1210) was 5.8 µM.
`COC(=O)[C@H](C)NP(=O)(OC[C@H]1O[C@@H](n2cc(C)c(=O)[nH]c2=O)C[C@@H]1F)Oc1cccc2ccccc12` (some centres undefined) gave an EC50 [1] of 430 nM, an EC50 [2] of 650 nM and an EC50 [3] of 3 µM. The IC50 (CCRF-CEM [4]) was 66 µM, the IC50 (CCRF-CEM [5]) was 112 µM and the IC50 (L1210) was 3 µM.
Work on `CCOC(=O)[C@H](C)NP(=O)(OC[C@H]1O[C@@H](n2cc(C)c(=O)[nH]c2=O)C[C@@H]1F)Oc1cccc2ccccc12` (some centres undefined) yielded an EC50 [1] of 160 nM, an EC50 [2] of 180 nM and an EC50 [3] of 5.2 µM. The IC50 (CCRF-CEM [4]) was 81 µM, the IC50 (CCRF-CEM [5]) was 138 µM and the IC50 (L1210) was 6 µM.
Compound `Cc1cn([C@H]2C[C@H](F)[C@@H](COP(=O)(N[C@@H](C)C(=O)OC(C)C)Oc3cccc4ccccc34)O2)c(=O)[nH]c1=O` (some centres undefined) has an EC50 [1] of 560 nM, an EC50 [2] of 1000 nM and an EC50 [3] of over 50 µM. The IC50 (CCRF-CEM [4]) was 206 µM, the IC50 (CCRF-CEM [5]) was over 250 µM and the IC50 (L1210) was 24 µM.
With `Cc1cn([C@H]2C[C@H](F)[C@@H](COP(=O)(N[C@@H](C)C(=O)OC(C)(C)C)Oc3cccc4ccccc34)O2)c(=O)[nH]c1=O` (some centres undefined) the EC50 [1] was 2300 nM, the EC50 [2] was 4700 nM and the EC50 [3] was over 50 µM. The IC50 (CCRF-CEM [4]) was 148 µM, the IC50 (CCRF-CEM [5]) was over 250 µM and the IC50 (L1210) was 36 µM.
Compound `Cc1cn([C@H]2C[C@H](F)[C@@H](COP(=O)(N[C@@H](C)C(=O)OC3CCCCC3)Oc3cccc4ccccc34)O2)c(=O)[nH]c1=O` (some centres undefined) has an EC50 [1] of 48 nM, an EC50 [2] of 140 nM and an EC50 [3] of 2 µM. For the same compound, the IC50 (CCRF-CEM [4]) was 13 µM, the IC50 (CCRF-CEM [5]) was 20 µM and the IC50 (L1210) was 2.9 µM. The Activity [6] was “Non-toxic” and the Activity (CCRF-CEM [7]) was “Non-toxic”.
With `Cc1cn([C@H]2C[C@H](F)[C@@H](COP(=O)(N[C@@H](C)C(=O)OCC(C)(C)C)Oc3cccc4ccccc34)O2)c(=O)[nH]c1=O` (some centres undefined) the EC50 [1] was 32 nM, the EC50 [2] was 80 nM and the EC50 [3] was 0.87 µM. It also gave an IC50 (CCRF-CEM [4]) of 14 µM, an IC50 (CCRF-CEM [5]) of 20 µM and an IC50 (L1210) of 1.9 µM. For the same compound, the Activity [6] was “Non-toxic”, the Activity (CCRF-CEM [7]) was “Non-toxic” and the Ratio EC50 [8] was 10.
With `Cc1cn([C@H]2C[C@H](F)[C@@H](COP(=O)(N[C@@H](C)C(=O)OCc3ccccc3)Oc3cccc4ccccc34)O2)c(=O)[nH]c1=O` (some centres undefined) the EC50 [1] was 120 nM, the EC50 [2] was 180 nM and the EC50 [3] was 2.1 µM. It also gave an IC50 (CCRF-CEM [4]) of 54 µM, an IC50 (CCRF-CEM [5]) of 57 µM and an IC50 (L1210) of 5.2 µM.
`COP(=O)(N[C@@H](C)C(=O)OCc1ccccc1)OC[C@H]1O[C@@H](n2cc(C)c(=O)[nH]c2=O)C[C@@H]1F` (some centres undefined) showed an EC50 [1] of 650 nM, an EC50 [2] of 1600 nM and an EC50 [3] of 89 µM. For the same compound, the IC50 (CCRF-CEM [4]) was 100 µM, the IC50 (CCRF-CEM [5]) was over 250 µM and the IC50 (L1210) was 43 µM.
In the case of `Cc1cn([C@H]2C[C@H](F)[C@@H](COP(=O)(N[C@@H](C)C(=O)OCc3ccccc3)N[C@@H](C)C(=O)OCc3ccccc3)O2)c(=O)[nH]c1=O`, the EC50 [1] is reported as 36 nM, the EC50 [2] is reported as 130 nM and the EC50 [3] is reported as 1 µM. The IC50 (CCRF-CEM [4]) was 17 µM, the IC50 (CCRF-CEM [5]) was 22 µM and the IC50 (L1210) was 1.2 µM. For the same compound, the Activity [6] was “Non-toxic” and the Activity (CCRF-CEM [7]) was “Non-toxic”.
With `Cc1cn([C@H]2C[C@H](F)[C@@H](COP(=O)(N[C@@H](C)C(=O)OCC(C)(C)C)N[C@@H](C)C(=O)OCC(C)(C)C)O2)c(=O)[nH]c1=O` the EC50 [1] was 17 nM, the EC50 [2] was 45 nM and the EC50 [3] was 20 µM. The IC50 (CCRF-CEM [4]) was 66 µM, the IC50 (CCRF-CEM [5]) was 43 µM and the IC50 (L1210) was 3.8 µM.
For `Cc1cn([C@H]2C[C@H](F)[C@@H](CO)O2)c(=O)[nH]c1=O` [ALOVUDINE], the EC50 [1] was 6.2 nM, the EC50 [2] was 18 nM and the EC50 [3] was over 50 µM. For the same compound, the IC50 (CCRF-CEM [4]) was 39 µM, the IC50 (CCRF-CEM [5]) was over 250 µM and the IC50 (L1210) was 0.081 µM. The Ratio EC50 [8] was over 1000.
